From ChEMBL document CHEMBL4665870, “RNA drug discovery: Conformational restriction enhances specific modulation of the T-box riboswitch function” (Bioorg Med Chem, 2020) come the findings set out here.

A short description of assay [1]: Induction of tRNA-5'TAMRA-antiterminator RNA (unknown origin) complex disruption using fluorescently-labeled AM at 100 uM by fluorescence anisotropy monitored complex disruption assay. In outline: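 Fluorescence anisotropy of 100 nM 5′-TAMRA-AM with 2.5 μM tRNA and 100 μM ligand (n = 3). Controls were AM alone (r−) and AM plus tRNA (r+), run in replicate. Significance assessed by unpaired t-test.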

A short description of assay [2]: Binding affinity to 5'TAMRA-antiterminator RNA (unknown origin) assessed as structural changes by fluorescence-monitored ligand binding assay relative to bulge deletion AM.
Assay [3] is described as follows: Inhibition of tRNA-induced Escherichia coli RNA polymerase mediated T-box riboswitch transcription readthrough assessed as riboswitch function in presence of RTprb and dsDNA at 100 uM by fluorescence-monitored in vitro transcription assay. In outline:
(§1)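 In vitro transcription with 10 nM DNA template and 0.05 U/μL E. coli RNA polymerase sigma-saturated holoenzyme. Readout by 100 nM molecular beacon, with or without 30 nM tRNA and 100 μM ligand, at 28 °C. Readthrough = fluorescence at 6 h minus 0 min. Triplicates, unpaired t-test.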

The nature of assay [4]: Inhibition of tRNA-induced Escherichia coli RNA polymerase mediated T-box riboswitch transcription readthrough assessed as overall transcription in presence of RTprb and dsDNA at 100 uM by fluorescence-monitored in vitro transcription assay. In outline: as §1
Assay [5] deals with T-box riboswitch antiterminator RNA (Bacillus subtilis). As to the kind of experiment: Binding affinity to 5'TAMRA antiterminator C11U RNA (unknown origin) assessed as structural changes by fluorescence-monitored ligand binding assay relative to bulge deletion AM.
The nature of assay [6]: Effect on HEX-antiterminator RNA-DABCYL (unknown origin) thermal stability at 100 uM by measuring fluorescence by AriaMx Real-Time PCR system. In outline: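 100 nM fluorophore–quencher 5′-HEX-AM-3′-DABCYL with 100 μM ligand in 10 mM sodium phosphate, 0.01 mM EDTA, pH 6.5, 5% DMSO. Fluorescence read (ex 535 nm / em 555 nm) while heating 40–90 °C. Tm taken from the first derivative of the raw data.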

SMILES strings stand for the structures. The source made the active and inactive calls. The rule behind the calls is not given here.

For `CC(=O)c1ccc(NC(=O)OC[C@H]2OC(=O)N3CCc4c(-c5ccccc5)nnn4C[C@H]23)cc1`, in assay [1], the Activity is -28%. The result in assay [2] and in assay [5] was Active. In addition, the inhibition result in assay [3] was “Active”. For the same compound, the inhibition entry in assay [4] was “inactive”. Moreover, in assay [6], the result was inactive.
In the case of `CC(=O)c1ccc(NC(=O)OC[C@@H]2OC(=O)N[C@H]2CN2CCN(c3ccccc3)CC2)cc1`, the inhibition entry in assay [3] is “Active”. Moreover, the inhibition entry in assay [4] is “inactive”.
Taken in the same sequence, the figures for `O=C(Cc1ccccc1)OC[C@@H]1OC(=O)N[C@H]1CN1CCN(c2ccccc2)CC1` were “Active” and “inactive”.
Taken in the same sequence, the figures for `CC(=O)c1ccc(NC(=O)OC[C@H]2OC(=O)N[C@@H]2CN2CCN(c3ccccc3)CC2)cc1` were “Active” and “inactive”.
As for `O=C(Cc1ccccc1)OC[C@H]1OC(=O)N[C@@H]1CN1CCN(c2ccccc2)CC1`, the inhibition entry in assay [3] was “Active”. In addition, the inhibition entry in assay [4] is “inactive”.
On to `CC(=O)c1ccc(NC(=O)OC[C@@H]2OC(=O)N3CCc4c(-c5ccccc5)nnn4C[C@@H]23)cc1`, for which the Activity in assay [1] is -20%. For the same compound, the outcome in assay [2] and in assay [5] was Active. Moreover, in assay [3], the inhibition result is “Active”. For the same compound, the inhibition entry in assay [4] was “inactive”. In addition, the result in assay [6] was inactive.
Regarding `O=C(Cc1ccccc1)OC[C@@H]1OC(=O)N2CCc3c(-c4ccccc4)nnn3C[C@@H]12`, the result in assay [1] and in assay [6] was inactive. In addition, the result in assay [2] and in assay [5] was Active. In assay [3], the inhibition entry was “Active”. Moreover, the inhibition entry in assay [4] is “inactive”.
As to `O=C(Cc1ccccc1)OC[C@H]1OC(=O)N2CCc3c(-c4ccccc4)nnn3C[C@H]12`, the outcome in assay [1], in assay [5] and in assay [6] was inactive. Further, the outcome in assay [2] was Active. For the same compound, the inhibition result in assay [3] was “Active”. In addition, the inhibition entry in assay [4] is “inactive”.
